Here are results for two compounds from ChEMBL document CHEMBL1139543, “Antineoplastic agents. 445. Synthesis and evaluation of structural modifications of (Z)- and (E)-combretastatin A-41” (J Med Chem, 2005).

The subject of assay [1] is FaDu. Briefly: Growth inhibition against human pharynx FADU cell line. Type of assay: functional.
Assay [2] relates to NCI-H460. Briefly: Growth inhibition against human lung-NSC NCI-H460 cell line. Type of assay: functional.
In assay [3] the test system is DU-145. Briefly: Growth inhibition against human prostate cell line (DU-145). Type of assay: functional.
For assay [4], the system named is SW-1736. The assay can be described thus: Growth inhibition against human thyroid cell line( SW 1736). The class given is functional.
Assay [5] relates to Enterococcus faecalis. The assay can be described thus: Minimum inhibitory concentration against Enterococcus faecalis was determined in the disk diffusion assay value ranges from 50-100 ug/disk. Type of assay: functional.
The subject of assay [6] is Staphylococcus aureus. Briefly: Minimum inhibitory concentration against Staphylococcus aureus was determined in the disk diffusion assay; value ranges from 25-50 ug/disk. Type of assay: functional. In general terms: A growth-free zone around the sample is the usual read-out of agar diffusion tests.
The subject of assay [7] is Neisseria gonorrhoeae. The assay can be described thus: Minimum inhibitory concentration against Neisseria gonorrhoeae was determined in the disk diffusion assay; value ranges from 50-100 ug/disk. Type of assay: functional.
Assay [8] concerns Micrococcus luteus. Briefly: Minimum inhibitory concentration against Micrococcus luteus was determined in the disk diffusion assay. The class given is functional.
Assay [9] concerns P388. The assay can be described thus: Effective dose against murine P388 leukemia cell line. The class given is functional. The conditions noted are these: Mus musculus, read-out: ED50 (the source's name).
For assay [10], the target named is Tubulin beta-1 chain (Homo sapiens, UniProt Q9H4B7). The assay can be described thus: Inhibition of tubulin polymerization upon incubation for 20 min at 30 degree C. In short, it runs like this: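 Purified tubulin at 10 µM (1.0 mg/mL) in 0.8 M monosodium glutamate, pH 6.6, with 4% (v/v) DMSO and varying compound concentrations. Preincubated 15 min at 37 °C, chilled on ice, then GTP (0.4 mM) added. Warmed from 0 °C to 30 °C, and assembly followed 20 min by turbidity at 350 nm. IC50 interpolated; at least two determinations; SD reported.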
Chain of Tubulin beta-1 chain (Q9H4B7 whole entry): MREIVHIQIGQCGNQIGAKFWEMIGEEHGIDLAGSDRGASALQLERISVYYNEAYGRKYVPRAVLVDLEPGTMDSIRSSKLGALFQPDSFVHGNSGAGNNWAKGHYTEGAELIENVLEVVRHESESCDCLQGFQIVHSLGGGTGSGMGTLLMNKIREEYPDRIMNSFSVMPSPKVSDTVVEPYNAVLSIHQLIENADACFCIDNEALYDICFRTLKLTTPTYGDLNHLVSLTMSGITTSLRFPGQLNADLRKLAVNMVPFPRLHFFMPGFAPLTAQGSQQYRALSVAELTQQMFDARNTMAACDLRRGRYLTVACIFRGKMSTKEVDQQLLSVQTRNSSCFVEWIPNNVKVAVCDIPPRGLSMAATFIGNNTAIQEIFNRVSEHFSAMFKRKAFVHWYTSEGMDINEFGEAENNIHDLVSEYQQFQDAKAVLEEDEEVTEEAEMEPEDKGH

Assay [11] deals with SK-N-SH. The assay can be described thus: Growth inhibition against human neuroblastoma cell line (SK-N-SH). The class given is functional.
Assay [12] has as its system BXPC-3. Briefly: Growth inhibition against human pancreas carcinoma cell line (BxPC-3). The class given is functional.
Assay [13] concerns Micrococcus luteus. The assay can be described thus: Minimum inhibitory concentration against Micrococcus luteus was determined in the disk diffusion assay; value ranges from 12.5-25 ug/disk. The class given is functional.
Assay [14] deals with Staphylococcus aureus. The assay can be described thus: Minimum inhibitory concentration against Staphylococcus aureus was determined in the disk diffusion assay; value ranges from 50-100 ug/disk. Type of assay: functional.

By GI50 is commonly meant the concentration giving 50% growth inhibition. Higher therefore signals less potent growth inhibition. Broadly, the IC50 is the concentration that inhibits the measured activity by half. Low readings indicate higher potency, high ones lower potency. For `CCN(CC)CCOc1cc(/C=C\c2cc(OC)c(OC)c(OC)c2)ccc1OC.Cl`, the concentration for 50% growth inhibition (GI50) is 1.1 mg/L in [1]; 3.3 mg/L in [2]; 3.4 mg/L in assay [3]; 1.1 mg/L in assay [4]; 1.5 mg/L in assay [11]; > 10 mg/L in assay [12]. Further, the MIC in assay [5] was 100 ug/disk; in assay [6], 50 ug/disk; in assay [7], 100 ug/disk; in assay [8], <6.25 ug/disk. In addition, the EC50 in assay [9] is 0.255 mg/L. Also, the half-inhibitory concentration (IC50) in assay [10] is > 40 µM.

As to `COc1ccc(/C=C\c2cc(OC)c(OC)c(OC)c2)cc1OCCN1CCCC1.Cl`, the concentration for 50% growth inhibition (GI50) in assay [1] stood at 0.49 mg/L; in assay [2], 0.34 mg/L; in assay [3], 0.35 mg/L; in assay [4], 0.6 mg/L; in [11] it was 0.22 mg/L; in assay [12], 2 mg/L. For the same compound, the values for the MIC in assay [13] and in [14] were 25 ug/disk and 100 ug/disk, respectively. Also, the EC50 in [9] came to 0.421 mg/L. Also, in assay [10], the IC50 was > 40 µM.
